Experimental data of several laboratories.
Lines come from different studies, so protocols differ.
EGFR: Epidermal growth factor receptor (EGFR, Homo sapiens, UniProt P00533)
EGFR L858R/T790M: Epidermal growth factor receptor (EGFR, Homo sapiens, UniProt P00533, L858R/T790M)

| Compound | target | effect on | mode | technique | tested at | quantity | result |
| --- | --- | --- | --- | --- | --- | --- | --- |
| CC(C)[C@@H]1NC(=O)[C@H](C)NC(=O)[C@H](C)NC(=O)[C@H](Cc2ccc(O)cc2)NC(=O)[C@H](Cc2ccc(O)cc2)NC(=O)[C@H](Cc2ccccc2)NC(=O)[C@@H](Cc2ccc(O)cc2)NC(=O)CSC[C@@H](C(=O)NCC(N)=O)NC(=O)[C@H](C)NC(=O)[C@H](CCCNC(=N)N)NC(=O)[C@H](CCCNC(=N)N)NC(=O)[C@H](Cc2ccc(O)cc2)NC(=O)[C@H](C(C)C)NC(=O)[C@H](C(C)C)NC(=O)[C@H](CC(N)=O)NC1=O | EGFR | binding | – | SPR | – | kon | 38800 M⁻¹ s⁻¹ |
| Nc1ncc(-c2nc(N3CCOCC3)nc(N3CCOCC3)n2)c(C(F)F)n1 | Epidermal growth factor receptor (EGFR, Homo sapiens, UniProt P00533, L861Q) | cell-free assay | – | competition with immobilised ligand | 10 µM | remaining binding | 77% |
| C#Cc1n[nH]c2c(-c3cn([C@@H](C)c4ccccc4)c(=O)[nH]c3=O)cc(F)cc12 | EGFR L858R/T790M | enzyme activity | inhibitor | – | 0.1 µM | inhibition | -4.9% |
| C[C@H](C(=O)N[C@H]1COc2ccccc2[C@@H]1S(C)(=O)=O)c1ccc(F)cc1 | EGFR | enzyme activity | inhibitor | – | 10 µM | inhibition | 1% |
| COc1ncccc1-c1cnn2ccc(N3CCN(C(=O)OC(C)C)CC3)nc12 | EGFR | binding | – | competition with immobilised ligand | 1 µM | remaining binding | 89% |
| Cn1cncc1[C@](O)(COc1ccc(C#N)cc1-c1ccc(OC(F)(F)F)cc1)c1ccc(C#N)cc1 | Epidermal growth factor receptor (EGFR, Homo sapiens, UniProt P00533, del747-752/P753S) | cell-free assay | – | competition with immobilised ligand | 1 µM | remaining binding | 76% |
| CC(C)(C)c1cc(C=C(C#N)C#N)cc(Br)c1O | EGFR | enzyme activity | inhibitor | – | 0.5 µM | remaining activity | 106% |
| C#Cc1n[nH]c2c(-c3cn([C@@H](C)c4ccccn4)c(=O)[nH]c3=O)cc(F)cc12 | EGFR L858R/T790M | enzyme activity | inhibitor | – | 0.1 µM | inhibition | -3.6% |
| COc1ccc2c(c1)/C(=C/c1cnc[nH]1)C(=O)N2 | EGFR | cell-free assay | – | – | 0.5 µM | remaining signal | 99.4% |
| N#CC1(c2ccccn2)CCN(Cc2cc(C(=O)O)c(=O)n3ccccc23)CC1 | EGFR | cell-free assay | – | competition with immobilised ligand | 1 µM | remaining binding | 83% |
| c1ccc(C(NCCNC(c2ccccc2)c2ccccc2)c2ccccc2)cc1 | EGFR | enzyme activity | inhibitor | – | 10 µM | inhibition | -8% |
| Cn1cc(-c2cc(F)cc(N3CCn4c(cc5c4CCCC5)C3=O)c2CO)cc(Nc2ccc(N3CCN(C4COC4)CC3)cn2)c1=O | EGFR | enzyme activity | inhibitor | – | 0.1 µM | inhibition | 7% |
| Cc1nn(C)cc1-c1nc2c(N3CCN(Cc4ccc(Cl)cc4)CC3)c(Cl)cnc2[nH]1 | Epidermal growth factor receptor (EGFR, Homo sapiens, UniProt P00533, T790M) | binding | – | competition with immobilised ligand | 1 µM | remaining binding | 82% |
